Assay results of several laboratories.
pEC50: −log10 of the molar value. Converted amounts (≈) assume the structure as drawn.

CS(=O)(=O)c1ccc([C@@H](O)[C@@H](CF)NC(=O)C(Cl)Cl)cc1  MIC (Salmonella enterica; microbial growth; ENTERITIDIS; 20 h, pH 7.2): 8 µg/mL (≈ 22.3 µM)
O=c1cc(-c2ccc(O)cc2)oc2cc(O)cc(O)c12  inhibition (Helicobacter pylori; microbial growth, broth dilution; 31.25 µg/mL): 100%
O=C(N[C@H](CO)[C@H](O)c1ccc([N+](=O)[O-])cc1)C(Cl)Cl  MIC (Salmonella enterica; microbial growth; 20 h, pH 7): 2 µg/mL (≈ 6.19 µM)
O=C(Nc1cncc(-c2nc3ccccc3o2)c1)c1ccc(N2CCNCC2)c([N+](=O)[O-])c1  pEC50 (BJ; cell growth or viability, ATP luminescence): < 4.70
CNc1ccnc(Nc2cccc(-c3cccnc3)c2)n1  pEC50 (BJ; cell growth or viability, ATP luminescence; 72 h): < 4.70
O=C(O)c1ccc(O)cc1  inhibition (Helicobacter pylori; microbial growth, broth dilution; 125 µg/mL): 100%
CN(c1ccnc(Nc2cccc(-c3cccnc3)c2)n1)C1CCCCC1  pEC50 (BJ; cell growth or viability, ATP luminescence; 72 h): < 5.10
O=c1cc(-c2ccc(O)c(O)c2)oc2cc(O)cc(O)c12  inhibition (Helicobacter pylori; microbial growth, broth dilution; 3.9 µg/mL): 100%
CO/N=C(\C(=O)N[C@@H]1C(=O)N2C(C(=O)O)=C(CSc3nc(=O)c(=O)[nH]n3C)CS[C@H]12)c1csc(N)n1  MIC (Salmonella enterica; microbial growth; F98, TYPHIMURIUM; 20 h, pH 7.2): 0.125 µg/mL (≈ 0.225 µM)
C[C@H](Nc1ccnc(Nc2cccc(-c3cccnc3)c2)n1)C(=O)O  pEC50 (BJ; cell growth or viability, ATP luminescence; 72 h): < 5.05
CN(C)[C@@H]1C(O)=C(C(N)=O)C(=O)[C@@]2(O)C(O)=C3C(=O)c4c(O)cccc4[C@@](C)(O)[C@H]3C[C@@H]12  MIC (Salmonella enterica; microbial growth; ENTERITIDIS; 20 h, pH 7.2): 2 µg/mL (≈ 4.5 µM)
CC[C@H]1OC(=O)[C@H](C)[C@@H](O[C@H]2C[C@@](C)(OC)[C@@H](O)[C@H](C)O2)[C@H](C)[C@@H](O[C@@H]2O[C@H](C)C[C@H](N(C)C)[C@H]2O)[C@](C)(OC)C[C@@H](C)C(=O)[C@H](C)[C@@H](O)[C@]1(C)O  inhibition (Helicobacter pylori; microbial growth, broth dilution; 0.24 µg/mL): 81.3%
COC(=O)c1cccc(Nc2nccc(NC3CCCCC3)n2)c1  pEC50 (BJ; cell growth or viability, ATP luminescence; 72 h): < 4.77
Cc1cc(NS(=O)(=O)c2ccc(N)cc2)no1  MIC (Salmonella enterica; microbial growth; ENTERITIDIS; 20 h, pH 5.5): 128 µg/mL (≈ 505 µM)
CN(C)C/C=C/C(=O)Nc1cc2c(Nc3ccc(F)c(Cl)c3)ncnc2cc1O[C@H]1CCOC1  viability (KB-C2; cell growth or viability, ATP luminescence; 6 µM, 12 days, 3D culture): 92.7%
